From article PMC6129982 (Nature, 2018) come the findings set out here.

The target of data set [1] is T1, Orco T465A (Apocrypta bakeri, UniProt B0FAQ4, T465A).
T1 sequence (B0FAQ4 1-474 T465A): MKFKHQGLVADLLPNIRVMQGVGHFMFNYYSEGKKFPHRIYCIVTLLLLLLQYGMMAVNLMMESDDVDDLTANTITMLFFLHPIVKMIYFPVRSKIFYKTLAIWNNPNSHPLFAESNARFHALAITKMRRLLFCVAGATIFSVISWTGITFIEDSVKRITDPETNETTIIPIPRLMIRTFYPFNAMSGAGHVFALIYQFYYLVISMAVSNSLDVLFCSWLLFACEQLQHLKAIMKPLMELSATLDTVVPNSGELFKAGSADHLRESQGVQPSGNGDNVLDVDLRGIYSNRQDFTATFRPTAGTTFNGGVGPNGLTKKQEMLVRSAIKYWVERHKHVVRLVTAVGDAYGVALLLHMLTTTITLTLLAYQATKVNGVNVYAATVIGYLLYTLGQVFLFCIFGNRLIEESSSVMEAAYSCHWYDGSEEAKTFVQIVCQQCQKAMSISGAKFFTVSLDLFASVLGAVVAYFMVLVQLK
The data set can be described thus: Cell-based GCaMP assay, mutant Orco homomer. Also on record: species or system A. bakeri. Conditions: mutation of Thr465 to alanine. Put shortly:
(§1)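 Orco alone (A. bakeri wild-type or point mutant, or An. gambiae) was transfected with GCaMP6s into HEK293 cells by lipofectamine. After 4 h plus 24 h, cells were read in HEPES-buffered HBSS pH 7.4 with 5 mM CaCl2. VUAA1 was added after 34 s at seven concentrations plus zero, four wells each. GCaMP fluorescence (480/527 nm, 37 °C) was followed for 2 min. A Hill equation fitted to ΔF/Fo gave EC50 and n over N independent replicates.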

The target in data set [2] is T2, Orco V469A (Apocrypta bakeri, UniProt B0FAQ4, V469A).
T2 sequence (B0FAQ4 1-474 V469A): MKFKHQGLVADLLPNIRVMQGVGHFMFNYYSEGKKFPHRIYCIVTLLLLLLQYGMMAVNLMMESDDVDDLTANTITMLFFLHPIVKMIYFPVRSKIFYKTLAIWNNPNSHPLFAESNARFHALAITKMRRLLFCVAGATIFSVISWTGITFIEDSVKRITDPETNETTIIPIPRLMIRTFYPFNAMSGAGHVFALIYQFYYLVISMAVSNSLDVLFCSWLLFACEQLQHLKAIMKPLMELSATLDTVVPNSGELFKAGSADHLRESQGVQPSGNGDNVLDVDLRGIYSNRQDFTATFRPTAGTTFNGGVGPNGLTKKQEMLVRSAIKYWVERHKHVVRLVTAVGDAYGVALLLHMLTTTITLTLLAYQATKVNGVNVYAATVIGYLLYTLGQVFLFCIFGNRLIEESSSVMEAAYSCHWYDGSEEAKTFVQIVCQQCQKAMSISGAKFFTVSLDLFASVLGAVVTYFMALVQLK
The data set can be described thus: Cell-based GCaMP assay, mutant Orco homomer. Also on record: species or system A. bakeri. Particulars: mutation of Val469 to alanine. Put shortly: as §1

Data set [3] addresses T3, Orco (Apocrypta bakeri, UniProt B0FAQ4).
T3 sequence (B0FAQ4 2-474): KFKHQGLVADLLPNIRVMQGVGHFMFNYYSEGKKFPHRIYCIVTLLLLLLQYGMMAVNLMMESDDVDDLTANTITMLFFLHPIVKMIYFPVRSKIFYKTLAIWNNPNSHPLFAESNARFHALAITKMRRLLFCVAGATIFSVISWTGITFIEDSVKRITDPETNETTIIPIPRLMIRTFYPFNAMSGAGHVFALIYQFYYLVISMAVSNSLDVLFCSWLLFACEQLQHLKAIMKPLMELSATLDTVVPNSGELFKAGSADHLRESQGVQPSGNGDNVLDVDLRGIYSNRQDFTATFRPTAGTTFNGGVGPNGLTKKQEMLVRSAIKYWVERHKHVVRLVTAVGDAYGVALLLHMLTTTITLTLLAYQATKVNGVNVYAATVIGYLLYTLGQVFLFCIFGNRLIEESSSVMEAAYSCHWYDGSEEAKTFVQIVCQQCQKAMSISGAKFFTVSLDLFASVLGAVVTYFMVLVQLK
As to the kind of experiment: Whole-cell voltage-clamp VUAA1 dose-response, HEK293 cell expressing Orco. Format: cell-based. Put shortly:
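Whole-cell recording used Flp-In T-Rex 293 cells stably expressing GFP-tagged wild-type Orco, held at −80 mV. Bath: 135 mM NaCl, 5 mM KCl, 2 mM CaCl2, 2 mM MgCl2, 10 mM glucose, HEPES pH 7.3. Pipette: 150 mM KCl, 10 mM NaCl, 1 mM EDTA, HEPES pH 7.45. VUAA1 was diluted in bath solution and locally perfused. Current was normalised to the current at the highest concentration and Hill-fitted; four cells, mean ± s.d. Outside-out patches were held at −140 mV.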

Data set [4] concerns the target T4, Orco-Fab complex (Apocrypta bakeri, UniProt B0FAQ4).
T4 sequence (B0FAQ4 2-474): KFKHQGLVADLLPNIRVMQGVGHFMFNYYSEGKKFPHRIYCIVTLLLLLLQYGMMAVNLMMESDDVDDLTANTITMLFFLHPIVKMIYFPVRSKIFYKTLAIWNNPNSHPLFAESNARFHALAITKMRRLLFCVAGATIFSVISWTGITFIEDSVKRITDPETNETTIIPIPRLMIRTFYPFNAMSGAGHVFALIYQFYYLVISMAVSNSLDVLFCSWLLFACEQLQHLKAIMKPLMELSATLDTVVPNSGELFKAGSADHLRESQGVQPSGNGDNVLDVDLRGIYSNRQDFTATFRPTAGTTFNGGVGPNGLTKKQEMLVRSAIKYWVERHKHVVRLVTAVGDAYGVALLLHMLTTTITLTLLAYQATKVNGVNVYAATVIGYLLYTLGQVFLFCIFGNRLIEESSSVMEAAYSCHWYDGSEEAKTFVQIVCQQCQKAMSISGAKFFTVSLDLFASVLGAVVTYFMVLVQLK
As to the kind of experiment: Isothermal titration calorimetry. Format: binding. The method, boiled down:
(§2)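 A. bakeri Orco was expressed from baculovirus in HEK293S GnTi− cells, StrepTactin-purified and tag-cleaved in HBS/0.05% digitonin. It was used alone or complexed with Fab (1.5-fold molar excess) at ~10 μM monomer. VUAA1 (0.5 mM in the same buffer, 0.5% DMSO matched) was injected at 25 °C: 0.4 μL, then 19 × 2 μL, 150 s apart. A single-site fit (n fixed at 1, first injection excluded) gave Kd, ΔH and ΔQdil; three independent purifications.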
(Isothermal titration calorimetry measures the heat released or taken up as one component is titrated into another.)

In data set [5] the target is T3, Orco. As to the kind of experiment: Isothermal titration calorimetry. Format: binding. The method, boiled down: as §2
The target in data set [6] is T5, Orco L473A (Apocrypta bakeri, UniProt B0FAQ4, L473A).
T5 sequence (B0FAQ4 1-474 L473A): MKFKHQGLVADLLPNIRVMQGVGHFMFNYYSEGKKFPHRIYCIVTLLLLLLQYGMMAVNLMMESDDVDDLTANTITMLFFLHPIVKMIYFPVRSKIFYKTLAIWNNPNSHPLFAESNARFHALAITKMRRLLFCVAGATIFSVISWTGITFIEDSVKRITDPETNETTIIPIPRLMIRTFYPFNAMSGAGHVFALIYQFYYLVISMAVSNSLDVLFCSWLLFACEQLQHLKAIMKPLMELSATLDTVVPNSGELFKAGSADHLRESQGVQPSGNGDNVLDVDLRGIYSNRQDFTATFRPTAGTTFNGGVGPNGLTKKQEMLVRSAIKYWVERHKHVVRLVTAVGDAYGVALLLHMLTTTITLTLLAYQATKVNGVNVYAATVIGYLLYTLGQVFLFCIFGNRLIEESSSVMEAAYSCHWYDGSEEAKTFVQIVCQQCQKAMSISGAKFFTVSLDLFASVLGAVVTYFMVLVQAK
The data set can be described thus: Cell-based GCaMP assay, mutant Orco homomer. Particulars: mutation of Leu473 to alanine. Also on record: species or system A. bakeri. The method, boiled down: as §1

The target in data set [7] is T6, Orco S458A (Apocrypta bakeri, UniProt B0FAQ4, S458A).
T6 sequence (B0FAQ4 1-474 S458A): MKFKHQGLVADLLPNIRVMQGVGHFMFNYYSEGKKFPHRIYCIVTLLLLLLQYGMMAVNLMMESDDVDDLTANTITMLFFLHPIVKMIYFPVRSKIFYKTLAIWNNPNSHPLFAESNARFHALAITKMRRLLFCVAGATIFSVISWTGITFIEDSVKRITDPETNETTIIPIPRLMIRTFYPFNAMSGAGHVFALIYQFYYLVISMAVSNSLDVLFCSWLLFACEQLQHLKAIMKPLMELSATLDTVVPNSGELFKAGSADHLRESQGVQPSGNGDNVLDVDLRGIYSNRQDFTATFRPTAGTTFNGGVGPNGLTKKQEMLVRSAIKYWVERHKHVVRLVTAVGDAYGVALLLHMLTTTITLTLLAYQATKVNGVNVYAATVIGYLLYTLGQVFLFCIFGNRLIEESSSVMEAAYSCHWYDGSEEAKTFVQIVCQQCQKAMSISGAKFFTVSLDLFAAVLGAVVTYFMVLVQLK
The data set can be described thus: Cell-based GCaMP assay, mutant Orco homomer. Conditions: mutation of Ser458 to alanine. Also on record: species or system A. bakeri. Put shortly: as §1

Data set [8] deals with the molecule itself. The data set can be described thus: cryo-EM structure.
Where [9] appears, read: ITC 25 °C, fitted parameter, mean ± s.d.
[10] abbreviates: ITC 25 °C, single-site model, mean ± s.d.

For orientation: EC50 means the concentration that produces a half-maximal response. Low values mean higher potency in that assay, high ones lower potency in that assay. In general, Kd refers to the free concentration of one partner at which half of the binding sites on the other are occupied at equilibrium, for simple one-to-one binding. Read a high Kd as lower affinity. By stoichiometry N is commonly meant the number of molecules, sites or subunits per partner or assembly.

Take `CCc1ccc(NC(=O)CSc2nnc(-c3cccnc3)n2CC)cc1` [VUAA1]: the “VUAA1 responses in Orco homomers versus wild-type” value in data set [1] and in data set [7] was “strongly attenuated” throughout. Moreover, the “enhancement of apparent sensitivity of Orco homomers versus wild-type” value in data set [2] and in data set [6] was 10 fold each time. In data set [3], this molecule registered an EC50 of 64 ± 7 µM. For the same molecule, the channel activation result in data set [3] (Orco expressed independently, whole-cell and outside-out patch recording) is reported as “activated”. In data set [3] (whole-cell current, Hill fit, four independent cells, mean ± s.d.), this molecule came in with a Hill coefficient n of 3.5 ± 0.5. The Kd in data set [4] came to 18 ± 2 µM; in data set [5], 13 ± 1 µM. The “binding affinity of Orco-Fab complex for VUAA1 versus Orco” value in data set [4] (ITC) is “retained its binding affinity”. Moreover, the “heat associated with sample dilution (ΔQdil)” value in data set [4] (setting [9]) is -1.0 ± 0.2 kcal/mol; in data set [5] (setting [9]), -1.0 ± 0.1 kcal/mol. Further, the “enthalpy of binding (ΔH)” value in data set [4] (setting [10]) was -9.7 ± 0.4 kcal/mol; in data set [5] (setting [10]) it was -8.3 ± 0.6 kcal/mol.

B1: Apocrypta bakeri Orco, purified (residues Lys2-Lys474, Strep-GFP tag cleaved) (receptor, UniProt B0FAQ4 2-474, looked up)
chain: KFKHQGLVADLLPNIRVMQGVGHFMFNYYSEGKKFPHRIYCIVTLLLLLLQYGMMAVNLMMESDDVDDLTANTITMLFFLHPIVKMIYFPVRSKIFYKTLAIWNNPNSHPLFAESNARFHALAITKMRRLLFCVAGATIFSVISWTGITFIEDSVKRITDPETNETTIIPIPRLMIRTFYPFNAMSGAGHVFALIYQFYYLVISMAVSNSLDVLFCSWLLFACEQLQHLKAIMKPLMELSATLDTVVPNSGELFKAGSADHLRESQGVQPSGNGDNVLDVDLRGIYSNRQDFTATFRPTAGTTFNGGVGPNGLTKKQEMLVRSAIKYWVERHKHVVRLVTAVGDAYGVALLLHMLTTTITLTLLAYQATKVNGVNVYAATVIGYLLYTLGQVFLFCIFGNRLIEESSSVMEAAYSCHWYDGSEEAKTFVQIVCQQCQKAMSISGAKFFTVSLDLFASVLGAVVTYFMVLVQLK
Regarding B1, the “stoichiometry N” value in data set [8] is 4.
